# Test results as given in ChEMBL document CHEMBL3046951, “Volatile constituents from the leaves of Callicarpa japonica Thunb. and their antibacterial activities” (2004).
# Tests used:
# Format in all cases: functional
# Listeria monocytogenes [1] = test: Antimicrobial activity against Listeria monocytogenes ATCC 19111 assessed as growth inhibition rate at 64.76 mg/l after 72 hr by spectrophotometry; settings: ATCC 19111, 72 h, read-out: GI
# Summary of the method: (§1)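 L. monocytogenes was grown at 30 °C in tryptic soy broth, subcultured for 18 h, and exposed to pure volatile compounds (>95% purity). Growth was followed by Bioscreen C optical density every 24 h for 72 h against a 10% Tween 80 control.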
# Vibrio parahaemolyticus [2] = test: Antimicrobial activity against Vibrio parahaemolyticus ATCC 33844 assessed as growth inhibition rate at 64.76 mg/l after 72 hr by spectrophotometry; settings: ATCC 33844, 72 h, read-out: GI
# Salmonella typhimurium [3] = test: Antimicrobial activity against Salmonella enterica subsp. enterica serovar Typhimurium ATCC 14028 assessed as growth inhibition rate at 64.76 mg/l after 72 hr by spectrophotometry; settings: ATCC 14028, 72 h, read-out: GI
# Escherichia coli [4] = test: Antimicrobial activity against Escherichia coli O157:H7 ATCC 43894 assessed as growth inhibition rate at 64.76 mg/l after 72 hr by spectrophotometry; settings: O157:H7 ATCC 43894, 72 h, read-out: GI
# Summary of the method: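 Authentic volatiles (>95% purity; 2,4-heptadienal 90%) tested against 18 h subcultures. Growth media: E. coli O157:H7 and S. aureus in tryptic soy broth at 37 °C; L. monocytogenes in tryptic soy broth at 30 °C; V. parahaemolyticus in tryptic soy broth + 3% NaCl at 37 °C; S. typhimurium in nutrient broth at 30 °C. Bioscreen C OD every 24 h for 72 h versus 10% Tween 80 control.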
# Staphylococcus aureus [5] = test: Antimicrobial activity against Staphylococcus aureus ATCC 25923 assessed as growth inhibition rate at 64.76 mg/l after 72 hr by spectrophotometry; settings: ATCC 25923, 72 h, read-out: GI
# Bacillus cereus [6] = test: Antimicrobial activity against Bacillus cereus ATCC 11778 assessed as growth inhibition rate at 64.76 mg/l after 72 hr by spectrophotometry; settings: ATCC 11778, 72 h, read-out: GI
# Summary of the method: (§2)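 Pure volatile compounds (purity >95%; one at 90%) were tested against B. cereus ATCC 11778. The strain was grown at 30 °C in nutrient broth for 24 h, then subcultured for 18 h. Optical density was read in a Bioscreen C every 24 h for 72 h, with 10% Tween 80 as the control.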
# Listeria monocytogenes [7] = test: Antimicrobial activity against Listeria monocytogenes ATCC 19111 assessed as growth inhibition rate at 4.64 mg/l after 72 hr by spectrophotometry; settings: ATCC 19111, 72 h, read-out: GI; summary of the method: as §1
# Vibrio parahaemolyticus [8] = test: Antimicrobial activity against Vibrio parahaemolyticus ATCC 33844 assessed as growth inhibition rate at 4.64 mg/l after 72 hr by spectrophotometry; settings: ATCC 33844, 72 h, read-out: GI
# Salmonella typhimurium [9] = test: Antimicrobial activity against Salmonella enterica subsp. enterica serovar Typhimurium ATCC 14028 assessed as growth inhibition rate at 4.64 mg/l after 72 hr by spectrophotometry; settings: ATCC 14028, 72 h, read-out: GI
# Summary of the method: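 Salmonella Typhimurium ATCC 14028 grown in nutrient broth at 30 °C, precultured 24 h, then subcultured 1:100 for 18 h before testing. Single volatile compounds (>95% pure) were added. OD was read every 24 h over 72 h in a Bioscreen C, with 10% Tween 80 as the comparison control.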
# Escherichia coli [10] = test: Antimicrobial activity against Escherichia coli O157:H7 ATCC 43894 assessed as growth inhibition rate at 4.64 mg/l after 72 hr by spectrophotometry; settings: O157:H7 ATCC 43894, 72 h, read-out: GI
# Staphylococcus aureus [11] = test: Antimicrobial activity against Staphylococcus aureus ATCC 25923 assessed as growth inhibition rate at 4.64 mg/l after 72 hr by spectrophotometry; settings: ATCC 25923, 72 h, read-out: GI
# Bacillus cereus [12] = test: Antimicrobial activity against Bacillus cereus ATCC 11778 assessed as growth inhibition rate at 4.64 mg/l after 72 hr by spectrophotometry; settings: ATCC 11778, 72 h, read-out: GI; summary of the method: as §2
smiles,measurement,setting,value
C/C1=C\CC/C(C)=C/CC(C)(C)/C=C/C1 [ALPHA-HUMULONE],inhibition of growth at 64.76 µg/mL,Listeria monocytogenes [1],13.9%
same,inhibition of growth at 64.76 µg/mL,Vibrio parahaemolyticus [2],15.7%
same,inhibition of growth at 64.76 µg/mL,Salmonella typhimurium [3],6.9%
same,inhibition of growth at 64.76 µg/mL,Escherichia coli [4],4.6%
same,inhibition of growth at 64.76 µg/mL,Staphylococcus aureus [5],6.6%
same,inhibition of growth at 64.76 µg/mL,Bacillus cereus [6],40.1%
C[C@@H]1CC[C@@H]2[C@@H]1[C@H]1[C@@H](CC[C@@]2(C)O)C1(C)C [GLOBULOL],inhibition of growth at 4.64 µg/mL,Listeria monocytogenes [7],6.3%
same,inhibition of growth at 4.64 µg/mL,Vibrio parahaemolyticus [8],0%
same,inhibition of growth at 4.64 µg/mL,Salmonella typhimurium [9],0.8%
same,inhibition of growth at 4.64 µg/mL,Escherichia coli [10],0%
same,inhibition of growth at 4.64 µg/mL,Staphylococcus aureus [11],8.3%
same,inhibition of growth at 4.64 µg/mL,Bacillus cereus [12],1.9%
